Assay [1] concerns the target T1, Thymidylate synthase (Homo sapiens, UniProt P04818). As to the kind of experiment: Inhibition of human thymidylate synthase at 600 uM concentration of 5,10-CH2-H4PteGlu. An outline of the steps:
(§1)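 TS purified ~1350-fold (specific activity 17.4 units/mg) from human acute myeloblastic leukemia cell pellet; tritium-release assay with [5-3H]dUMP, started by enzyme addition, 45 or 60 min incubation. Ki from varying dUMP, 5,10-CH2-H4PteGlu or 5,10-CH2-H4PteGlu5 at several fixed inhibitor levels; fixed cosubstrate 28 µM dUMP or 600 µM CH2-H4PteGlu (40 µM pentaglutamate); duplicate/triplicate, repeated.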
Target sequence in this assay (P04818 whole entry): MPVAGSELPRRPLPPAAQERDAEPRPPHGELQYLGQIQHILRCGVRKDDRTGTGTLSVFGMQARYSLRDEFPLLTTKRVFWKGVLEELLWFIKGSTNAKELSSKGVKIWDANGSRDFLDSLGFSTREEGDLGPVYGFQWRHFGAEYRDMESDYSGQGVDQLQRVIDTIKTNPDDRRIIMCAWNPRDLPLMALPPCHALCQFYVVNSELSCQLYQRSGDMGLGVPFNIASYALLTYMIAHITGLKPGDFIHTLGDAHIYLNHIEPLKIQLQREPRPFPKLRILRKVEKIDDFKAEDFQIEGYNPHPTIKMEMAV

Assay [2] has as its target T1, Thymidylate synthase. As to the kind of experiment: Competitive inhibition of the human thymidylate synthase at 28 uM as Ki(slope) of 5,10-CH2-H4PteGlu. The essentials:
as §1
Target sequence in this assay (P04818 whole entry): as above

Assay [3] concerns the target T1, Thymidylate synthase. As to the kind of experiment: Mixed inhibition of the human thymidylate synthase at 28 uM of 5,10-CH2-H4PteGlu5. The essentials: as §1
Target sequence in this assay (P04818 2-313 limits assumed): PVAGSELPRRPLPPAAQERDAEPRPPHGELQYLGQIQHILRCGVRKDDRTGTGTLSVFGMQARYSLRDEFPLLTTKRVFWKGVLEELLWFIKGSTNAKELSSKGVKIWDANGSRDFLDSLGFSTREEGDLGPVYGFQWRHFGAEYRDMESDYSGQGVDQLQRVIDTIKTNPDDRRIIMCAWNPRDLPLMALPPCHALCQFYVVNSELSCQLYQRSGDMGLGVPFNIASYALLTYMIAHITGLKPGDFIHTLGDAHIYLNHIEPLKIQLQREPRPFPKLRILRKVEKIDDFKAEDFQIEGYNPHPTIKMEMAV
Assay [4] deals with T1, Thymidylate synthase. As to the kind of experiment: Inhibition of human thymidylate synthase at 40 uM concentration of 5,10-CH2-H4PteGlu5. An outline of the steps:
as §1
Target sequence in this assay (P04818 whole entry): as the sequence (P04818 whole entry) above

Assay [5] addresses T1, Thymidylate synthase. Put plainly: Competitive inhibition of the human thymidylate synthase at 600 uM as Ki(slope) of 5,10-CH2-H4PteGlu. The conditions noted are these: in the assay text read “28 uM dUMP” for “600 uM”. The essentials: as §1
Target sequence in this assay (P04818 whole entry): as above
The target in assay [6] is T1, Thymidylate synthase. As to the kind of experiment: Competitive inhibition of the human thymidylate synthase at 600 uM of 5,10-CH2-H4PteGlu.
Target sequence in this assay (P04818 whole entry): as above

SMILES strings stand for the structures.

What is called IC50 is the point on the concentration scale where inhibition reaches its midpoint. Low values mean greater potency in that assay, high ones weaker potency in that assay. For orientation: Ki means the equilibrium dissociation constant of an inhibitor or competing ligand from its target. The low end stands for higher affinity, the high end for lower affinity.

For the molecule `Cc1nc(N)nc(O)c1N(CCN(C)c1ccc(C(=O)NC(CCC(=O)O)C(=O)O)cc1)Cc1cn([C@H]2C[C@H](O)[C@@H](COP(=O)(O)O)O2)c(=O)[nH]c1=O` (stereo partly drawn), the results for the IC50 against Thymidylate synthase [1] and at Thymidylate synthase [4] were 1000 nM and 350 nM, respectively. Further, on Thymidylate synthase [2], the Ki came to 230 nM. Moreover, the Kii at Thymidylate synthase [3] was found to be 0.2 µM. Moreover, the Kis on Thymidylate synthase [3] was determined as 1.19 µM.

For the molecule `Cc1nc(N)nc(O)c1N(CCNc1ccc(C(=O)NC(CCC(=O)O)C(=O)O)cc1)Cc1cn([C@H]2C[C@H](O)[C@@H](COP(=O)(O)O)O2)c(=O)[nH]c1=O` (stereo partly drawn), the IC50 at Thymidylate synthase [1] came out at 7300 nM; against Thymidylate synthase [4], 1180 nM.

Turning to `Nc1nc(O)c2c(n1)CCC(CNc1ccc(C(=O)NC(CCC(=O)O)C(=O)O)cc1)N2Cc1cn([C@H]2C[C@H](O)[C@@H](COP(=O)(O)O)O2)c(=O)[nH]c1=O` (stereo partly drawn), the figures for the IC50 against Thymidylate synthase [1] and against Thymidylate synthase [4] were 390 nM and 200 nM, respectively. Besides, the Ki amounted to 85 nM at Thymidylate synthase [5] and 27 nM on Thymidylate synthase [6]. At Thymidylate synthase [3], this molecule returned a Kii of 0.11 µM. The Kis on Thymidylate synthase [3] amounted to 0.33 µM.

Source of the values: ChEMBL document CHEMBL1124003, “A pyrimidine-based "flexible" bisubstrate analogue inhibitor of human thymidylate synthase” (J Med Chem, 1988).
